According to ChEMBL document CHEMBL3627671, “Novel derivatives of nitro-substituted salicylic acids: Synthesis, antimicrobial activity and cytotoxicity” (Bioorg Med Chem, 2015):

Legend:
Type in all cases: functional
[1] = system: Mycobacterium tuberculosis; test: Antimycobacterial activity against Mycobacterium tuberculosis H37Rv 331/88 after 14 days; conditions: H37Rv 331/88, 336 h
[2] = system: Mycobacterium tuberculosis; test: Antimycobacterial activity against Mycobacterium tuberculosis H37Rv 331/88 after 21 days; conditions: H37Rv 331/88, 504 h
[3] = system: Mycobacterium avium; test: Antimycobacterial activity against Mycobacterium avium 330/80 after 14 days; conditions: 330/80, 336 h
[4] = system: Mycobacterium avium; test: Antimycobacterial activity against Mycobacterium avium 330/80 after 21 days; conditions: 330/80, 504 h
[5] = system: Mycobacterium kansasii; test: Antimycobacterial activity against Mycobacterium kansasii 235/80 after 7 days; conditions: 235/80, 168 h
Method in brief: (§1)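 Šula's semisynthetic medium micromethod at 37 °C, read after 7, 14 and 21 days. The 1.0 McFarland suspension was diluted 10^-4. MIC determined. 6509/96 is a clinical isolate.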

[6] = system: Mycobacterium kansasii; test: Antimycobacterial activity against Mycobacterium kansasii 235/80 after 14 days; conditions: 235/80, 336 h; method in brief: as §1
[7] = system: Mycobacterium kansasii; test: Antimycobacterial activity against Mycobacterium kansasii 235/80 after 21 days; conditions: 235/80, 504 h; method in brief: as §1
[8] = system: Mycobacterium kansasii; test: Antimycobacterial activity against Mycobacterium kansasii 6509/96 after 7 days; conditions: 6509/96, 168 h; method in brief: as §1
[9] = system: Mycobacterium kansasii; test: Antimycobacterial activity against Mycobacterium kansasii 6509/96 after 14 days; conditions: 6509/96, 336 h; method in brief: as §1
[10] = system: Mycobacterium kansasii; test: Antimycobacterial activity against Mycobacterium kansasii 6509/96 after 21 days; conditions: 6509/96, 504 h; method in brief: as §1
[11] = system: Staphylococcus aureus; test: Antibacterial activity against Staphylococcus aureus CCM 4516/08 after 24 hrs by microdilution broth method; conditions: CCM 4516/08, 24 h
[12] = system: Staphylococcus aureus; test: Antibacterial activity against Staphylococcus aureus CCM 4516/08 after 48 hrs by microdilution broth method; conditions: CCM 4516/08, 48 h
[13] = system: Staphylococcus aureus; test: Antibacterial activity against methicillin-resistant Staphylococcus aureus H 5996/08 after 24 hrs by microdilution broth method; conditions: H 5996/08, 24 h
[14] = system: Staphylococcus aureus; test: Antibacterial activity against methicillin-resistant Staphylococcus aureus H 5996/08 after 48 hrs by microdilution broth method; conditions: H 5996/08, 48 h
[15] = system: Staphylococcus epidermidis; test: Antibacterial activity against Staphylococcus epidermidis H 6966/08 after 24 hrs by microdilution broth method; conditions: H 6966/08, 24 h
Method in brief: (§2)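 Mueller-Hinton broth microdilution (modified M07-A07), pH 7.4 (±0.2). Compounds dissolved in DMSO, tested at final 500 to 0.49 µmol/L. Inoculum in sterile water matched to 0.5 McFarland. Incubated in the dark, humid atmosphere, 35 °C, read at 24 and 48 h visually and at 540 nm. MIC taken as ≥95% growth reduction (IC95) versus control.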

[16] = system: Staphylococcus epidermidis; test: Antibacterial activity against Staphylococcus epidermidis H 6966/08 after 48 hrs by microdilution broth method; conditions: H 6966/08, 48 h; method in brief: as §2
[17] = system: Enterococcus sp.; test: Antibacterial activity against Enterococcus sp. J 14365/08 after 24 hrs by microdilution broth method; conditions: J 14365/08, 24 h; method in brief: as §2
[18] = system: Enterococcus sp.; test: Antibacterial activity against Enterococcus sp. J 14365/08 after 48 hrs by microdilution broth method; conditions: J 14365/08, 48 h; method in brief: as §2
[19] = system: Escherichia coli; test: Antibacterial activity against Escherichia coli CCM4517 after 24 hrs by microdilution broth method; conditions: CCM4517, 24 h; method in brief: as §2
[20] = system: Escherichia coli; test: Antibacterial activity against Escherichia coli CCM4517 after 48 hrs by microdilution broth method; conditions: CCM4517, 48 h; method in brief: as §2
[21] = system: Klebsiella pneumoniae; test: Antibacterial activity against Klebsiella pneumoniae D 11750/08 after 24 hrs by microdilution broth method; conditions: D 11750/08, 24 h; method in brief: as §2
[22] = system: Klebsiella pneumoniae; test: Antibacterial activity against Klebsiella pneumoniae D 11750/08 after 48 hrs by microdilution broth method; conditions: D 11750/08, 48 h; method in brief: as §2
[23] = system: Klebsiella pneumoniae; test: Antibacterial activity against ESBL-positive Klebsiella pneumoniae J 14368/08 after 24 hrs by microdilution broth method; conditions: J 14368/08, 24 h; method in brief: as §2
[24] = system: Klebsiella pneumoniae; test: Antibacterial activity against ESBL-positive Klebsiella pneumoniae J 14368/08 after 48 hrs by microdilution broth method; conditions: J 14368/08, 48 h; method in brief: as §2
[25] = system: Pseudomonas aeruginosa; test: Antibacterial activity against Pseudomonas aeruginosa CCM 1961 after 24 hrs by microdilution broth method; conditions: CCM 1961, 24 h; method in brief: as §2
[26] = system: Pseudomonas aeruginosa; test: Antibacterial activity against Pseudomonas aeruginosa CCM 1961 after 48 hrs by microdilution broth method; conditions: CCM 1961, 48 h; method in brief: as §2
[27] = system: Candida albicans; test: Antifungal activity against Candida albicans ATCC 44859 after 24 hrs by microdilution broth method; conditions: ATCC 44859, 24 h
Method in brief: (§3)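 CLSI M27-A3 broth microdilution in RPMI 1640 with glutamine, buffered to pH 7.0 with MOPS; DMSO diluent. Yeast inoculum 5 × 10^3 ± 0.2 CFU/mL. Moulds grown on Sabouraud agar 3–10 days before spore harvest, final inoculum 0.5-5 × 10^4 CFU/mL, checked in a Bürker chamber. Incubated dark, humid, 35 °C, read at 24 and 48 h visually and at 540 nm. MIC taken as ≥80% (yeasts) or ≥50% (filamentous) growth reduction versus control.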

[28] = system: Candida albicans; test: Antifungal activity against Candida albicans ATCC 44859 after 48 hrs by microdilution broth method; conditions: ATCC 44859, 48 h; method in brief: as §3
[29] = system: Candida tropicalis; test: Antifungal activity against Candida tropicalis 156 after 24 hrs by microdilution broth method; conditions: Candida tropicalis, 156, 24 h; method in brief: as §3
[30] = system: Candida tropicalis; test: Antifungal activity against Candida tropicalis 156 after 48 hrs by microdilution broth method; conditions: Candida tropicalis, 156, 48 h; method in brief: as §3
[31] = system: Pichia kudriavzevii; test: Antifungal activity against Candida krusei E28 after 24 hrs by microdilution broth method; conditions: E28, 24 h; method in brief: as §3
[32] = system: Pichia kudriavzevii; test: Antifungal activity against Candida krusei E28 after 48 hrs by microdilution broth method; conditions: E28, 48 h; method in brief: as §3
[33] = system: Nakaseomyces glabratus; test: Antifungal activity against Candida glabrata 20/I after 24 hrs by microdilution broth method; method in brief: as §3
[34] = system: Nakaseomyces glabratus; test: Antifungal activity against Candida glabrata 20/I after 48 hrs by microdilution broth method; method in brief: as §3
[35] = system: Trichosporon asahii; test: Antifungal activity against Trichosporon asahii 1188 after 24 hrs by microdilution broth method; conditions: Trichosporon asahii, 1188, 24 h; method in brief: as §3
[36] = system: Trichosporon asahii; test: Antifungal activity against Trichosporon asahii 1188 after 48 hrs by microdilution broth method; conditions: Trichosporon asahii, 1188, 48 h; method in brief: as §3
[37] = system: Aspergillus fumigatus; test: Antifungal activity against Aspergillus fumigatus 231 after 24 hrs by microdilution broth method; conditions: Aspergillus fumigatus, 231, 24 h; method in brief: as §3
[38] = system: Aspergillus fumigatus; test: Antifungal activity against Aspergillus fumigatus 231 after 48 hrs by microdilution broth method; conditions: Aspergillus fumigatus, 231, 48 h; method in brief: as §3
[39] = system: Lichtheimia corymbifera; test: Antifungal activity against Absidia corymbifera 272 after 24 hrs by microdilution broth method; conditions: Lichtheimia corymbifera, 272, 24 h; method in brief: as §3
[40] = system: Lichtheimia corymbifera; test: Antifungal activity against Absidia corymbifera 272 after 48 hrs by microdilution broth method; conditions: Lichtheimia corymbifera, 272, 48 h; method in brief: as §3
[41] = system: Trichophyton mentagrophytes; test: Antifungal activity against Trichophyton mentagrophytes 445 after 24 hrs by microdilution broth method; conditions: Trichophyton mentagrophytes, 445, 24 h
[42] = system: Trichophyton mentagrophytes; test: Antifungal activity against Trichophyton mentagrophytes 445 after 48 hrs by microdilution broth method; conditions: Trichophyton mentagrophytes, 445, 48 h

Measured: MIC

O=C(Nc1ccc([N+](=O)[O-])cc1)c1cc([N+](=O)[O-])ccc1O
62.5 µM: [1] | [6] | [8]
500 µM: [15] | [16]
16 µM: [5]
250 µM: [3] | [4] | [11] | [12] | [13] | [14]
125 µM: [2] | [7] | [9] | [10]
> 500 µM: all other assays above

O=C(Nc1cccc(F)c1)c1cc([N+](=O)[O-])ccc1O
62.5 µM: [6] | [7] | [9] | [10]
32 µM: [2] | [8]
16 µM: [1] | [5]
500 µM: [41] | [42]
250 µM: [16]
125 µM: [3] | [4] | [11] | [12] | [13] | [14] | [15]
> 500 µM: all other assays above
